The source made the active and inactive calls. The calls are words filed in the database; no cut-off is given here.
Assays:
[1] = biological target: Acetylcholine receptor; alpha1/beta1/delta/gamma (Homo sapiens) (UniProt P02708+P07510+P11230+Q07001); assay: Inhibition of alpha1beta1gammadelta nAChR (unknown origin) at 10 uM; format: protein-complex assay
Outline: (§1)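 Receptor, ion channel and transporter binding panel run at Cerep in duplicate. Percent inhibition measured at 10 μM compound.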

[2] = biological target: T1, 5-hydroxytryptamine receptor 3A (Homo sapiens) (UniProt P46098); assay: Inhibition of 5-HT3 receptor (unknown origin) at 10 uM; outline: as §1
T1 sequence (whole entry): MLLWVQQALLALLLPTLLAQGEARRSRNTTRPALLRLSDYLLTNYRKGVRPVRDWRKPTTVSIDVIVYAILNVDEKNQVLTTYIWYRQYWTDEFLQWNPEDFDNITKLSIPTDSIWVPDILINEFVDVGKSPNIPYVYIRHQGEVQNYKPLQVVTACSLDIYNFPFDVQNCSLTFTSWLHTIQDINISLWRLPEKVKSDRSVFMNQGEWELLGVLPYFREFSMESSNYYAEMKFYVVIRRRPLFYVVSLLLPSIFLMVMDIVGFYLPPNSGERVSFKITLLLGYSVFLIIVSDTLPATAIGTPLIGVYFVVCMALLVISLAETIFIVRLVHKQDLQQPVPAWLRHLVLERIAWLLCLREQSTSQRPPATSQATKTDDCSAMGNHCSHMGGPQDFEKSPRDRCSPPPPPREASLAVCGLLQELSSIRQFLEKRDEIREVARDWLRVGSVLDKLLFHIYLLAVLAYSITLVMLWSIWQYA

[3] = biological target: Neuronal acetylcholine receptor; alpha4/beta2 (Homo sapiens, UniProt P17787+P43681); assay: Inhibition of human alpha4beta2 nAChR at 10 uM by binding assay
[4] = biological target: Neuronal acetylcholine receptor subunit alpha-7 (Rattus norvegicus, UniProt Q05941); assay: Inhibition of biotinylated alpha-bungarotoxin binding to alpha7 nAChR in rat PC12 cells by FACS analysis; format: cell-based, PC-12
Outline: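 Rat PC12 cells in binding buffer (PBS, 1.0% FBS, 0.02% sodium azide), 0.1% DMSO; biotinylated α-bungarotoxin 10 nM final, 1 h at room temperature; nonspecific binding defined with 1.5 μM unlabeled toxin. After washing, phycoerythrin-streptavidin 1.0 μg/mL final, 15 min in the dark; read by FACS. Screened at 10 and 1 μM, then eight-point 3-fold dilution IC50; mean of two or more experiments.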

CYP2D6 = CYP2D6 (Homo sapiens, UniProt P10635); assay: Inhibition of CYP2D6 (unknown origin) at 10 uM; format: ADME
Outline: (§2)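 Each of five Cyp isoforms assayed with single probe substrates rather than a substrate cocktail. Run in duplicate at Cerep. IC50 lines come from a 5-concentration titration curve.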

hERG (KCNH2) = hERG (KCNH2) (Homo sapiens, UniProt Q12809); assay: Inhibition of human ERG at 1 uM by whole-cell voltage clamp assay
CYP3A4 = CYP3A4 (Homo sapiens, UniProt P08684); assay: Inhibition of CYP3A4 (unknown origin) at 10 uM; format: ADME; outline: as §2
CYP2C19 = CYP2C19 (Homo sapiens, UniProt P33261); assay: Inhibition of CYP2C19 (unknown origin) at 10 uM; format: ADME; outline: as §2
CYP2C9 = CYP2C9 (Homo sapiens, UniProt P11712); assay: Inhibition of CYP2C9 (unknown origin) at 10 uM; format: ADME; outline: as §2
CYP1A2 = biological target: T2, CYP1A2 (Homo sapiens, UniProt P05177); assay: Inhibition of CYP1A2 (unknown origin) at 10 uM; format: ADME; outline: as §2
T2 sequence (P05177 whole entry): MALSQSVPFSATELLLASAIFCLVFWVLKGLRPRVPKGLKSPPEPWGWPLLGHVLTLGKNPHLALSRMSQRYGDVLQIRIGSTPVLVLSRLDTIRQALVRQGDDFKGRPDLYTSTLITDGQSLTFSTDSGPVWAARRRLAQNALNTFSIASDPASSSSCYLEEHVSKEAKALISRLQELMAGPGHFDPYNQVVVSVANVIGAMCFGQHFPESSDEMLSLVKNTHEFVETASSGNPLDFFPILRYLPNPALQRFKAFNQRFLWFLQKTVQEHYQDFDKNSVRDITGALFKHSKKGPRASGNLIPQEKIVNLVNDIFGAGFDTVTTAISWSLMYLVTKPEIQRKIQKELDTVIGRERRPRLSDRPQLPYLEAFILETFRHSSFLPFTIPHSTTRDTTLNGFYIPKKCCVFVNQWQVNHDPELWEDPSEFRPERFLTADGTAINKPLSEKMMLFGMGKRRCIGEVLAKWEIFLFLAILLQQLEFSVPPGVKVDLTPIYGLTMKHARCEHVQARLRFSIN

Mus musculus [5] = assay: (§3) Antiinflammatory activity against ovalbumin-induced allergic lung inflammation BALB/c mouse model assessed as reduction in neutrophils in brochoalveolar lavage fluid at 1 mg/kg, po bid administered on day 29 to 31 post ovalbumin challenge measured 8 hrs post last challenge relative to vehicle-treated control; format: functional; details: Bronchoalveolar lavage
Outline: (§4)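 Balb/c mice sensitized with ovalbumin by IP injection on days 1 and 14, then challenged intranasally with 100 μg ovalbumin on days 29, 30 and 31. Compound in saline given orally starting 30 min before each challenge; groups of six mice. Sham groups were saline-sensitized and allergen-challenged. BAL taken 8 h after the last challenge, with differential cell counts on slides.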

Mus musculus [6] = assay: as §3, with “eosinophils” for “neutrophils”; format: functional; outline: as §4

CYP2C9, sequence (P11712 whole entry): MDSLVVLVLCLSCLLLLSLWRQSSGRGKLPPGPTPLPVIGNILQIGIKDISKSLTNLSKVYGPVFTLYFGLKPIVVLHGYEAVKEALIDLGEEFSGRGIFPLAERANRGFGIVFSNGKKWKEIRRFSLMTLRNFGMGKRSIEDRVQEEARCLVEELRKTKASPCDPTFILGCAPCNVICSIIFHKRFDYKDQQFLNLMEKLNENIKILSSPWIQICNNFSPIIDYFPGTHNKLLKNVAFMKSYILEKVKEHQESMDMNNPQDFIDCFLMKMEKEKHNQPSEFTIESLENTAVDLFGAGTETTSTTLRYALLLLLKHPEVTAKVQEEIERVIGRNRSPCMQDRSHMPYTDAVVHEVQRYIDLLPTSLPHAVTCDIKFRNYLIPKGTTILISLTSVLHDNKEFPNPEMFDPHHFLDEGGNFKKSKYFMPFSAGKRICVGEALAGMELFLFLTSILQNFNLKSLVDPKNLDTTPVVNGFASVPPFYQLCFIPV
CYP3A4, sequence (P08684 whole entry): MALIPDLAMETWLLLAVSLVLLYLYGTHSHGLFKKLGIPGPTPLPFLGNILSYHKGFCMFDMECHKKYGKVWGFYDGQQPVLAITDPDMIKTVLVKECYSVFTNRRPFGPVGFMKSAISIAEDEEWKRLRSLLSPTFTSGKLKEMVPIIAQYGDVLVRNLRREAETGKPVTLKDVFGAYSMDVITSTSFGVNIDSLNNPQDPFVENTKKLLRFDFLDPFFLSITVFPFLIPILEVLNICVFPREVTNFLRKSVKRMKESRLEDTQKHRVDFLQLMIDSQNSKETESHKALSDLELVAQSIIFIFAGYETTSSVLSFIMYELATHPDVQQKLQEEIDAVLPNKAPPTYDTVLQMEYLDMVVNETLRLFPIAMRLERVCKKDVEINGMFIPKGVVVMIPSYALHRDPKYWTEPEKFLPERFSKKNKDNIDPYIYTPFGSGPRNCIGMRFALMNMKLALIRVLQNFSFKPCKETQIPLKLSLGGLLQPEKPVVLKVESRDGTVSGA
Neuronal acetylcholine receptor subunit alpha-7, sequence (Q05941 whole entry): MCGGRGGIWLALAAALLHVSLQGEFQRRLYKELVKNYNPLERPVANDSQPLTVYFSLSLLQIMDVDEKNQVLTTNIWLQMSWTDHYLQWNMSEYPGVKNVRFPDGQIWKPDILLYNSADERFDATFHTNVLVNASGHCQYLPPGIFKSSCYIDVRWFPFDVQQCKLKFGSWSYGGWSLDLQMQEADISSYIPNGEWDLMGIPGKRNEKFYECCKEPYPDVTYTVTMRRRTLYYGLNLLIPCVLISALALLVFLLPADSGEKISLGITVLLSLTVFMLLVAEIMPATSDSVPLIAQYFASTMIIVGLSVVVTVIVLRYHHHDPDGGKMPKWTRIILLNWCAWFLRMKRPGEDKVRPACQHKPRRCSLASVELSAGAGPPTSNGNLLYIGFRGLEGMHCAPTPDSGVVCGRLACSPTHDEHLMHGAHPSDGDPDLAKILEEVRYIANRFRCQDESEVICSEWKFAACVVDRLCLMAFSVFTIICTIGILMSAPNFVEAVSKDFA
CYP2D6, sequence (P10635 whole entry, canonical isoform): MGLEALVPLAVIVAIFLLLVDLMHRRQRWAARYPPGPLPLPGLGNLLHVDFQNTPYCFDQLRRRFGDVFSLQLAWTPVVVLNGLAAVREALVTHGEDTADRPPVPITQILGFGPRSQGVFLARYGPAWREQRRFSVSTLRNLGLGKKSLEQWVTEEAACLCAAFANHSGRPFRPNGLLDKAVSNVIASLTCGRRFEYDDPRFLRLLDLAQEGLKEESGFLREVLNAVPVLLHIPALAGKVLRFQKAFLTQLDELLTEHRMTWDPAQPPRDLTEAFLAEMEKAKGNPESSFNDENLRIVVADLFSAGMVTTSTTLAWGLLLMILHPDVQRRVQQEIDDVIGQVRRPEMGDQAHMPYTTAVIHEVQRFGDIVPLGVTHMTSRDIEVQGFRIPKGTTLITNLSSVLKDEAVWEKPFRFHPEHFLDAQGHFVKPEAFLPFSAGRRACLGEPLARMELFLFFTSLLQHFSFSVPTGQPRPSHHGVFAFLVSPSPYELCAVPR
hERG (KCNH2), sequence (Q12809 whole entry): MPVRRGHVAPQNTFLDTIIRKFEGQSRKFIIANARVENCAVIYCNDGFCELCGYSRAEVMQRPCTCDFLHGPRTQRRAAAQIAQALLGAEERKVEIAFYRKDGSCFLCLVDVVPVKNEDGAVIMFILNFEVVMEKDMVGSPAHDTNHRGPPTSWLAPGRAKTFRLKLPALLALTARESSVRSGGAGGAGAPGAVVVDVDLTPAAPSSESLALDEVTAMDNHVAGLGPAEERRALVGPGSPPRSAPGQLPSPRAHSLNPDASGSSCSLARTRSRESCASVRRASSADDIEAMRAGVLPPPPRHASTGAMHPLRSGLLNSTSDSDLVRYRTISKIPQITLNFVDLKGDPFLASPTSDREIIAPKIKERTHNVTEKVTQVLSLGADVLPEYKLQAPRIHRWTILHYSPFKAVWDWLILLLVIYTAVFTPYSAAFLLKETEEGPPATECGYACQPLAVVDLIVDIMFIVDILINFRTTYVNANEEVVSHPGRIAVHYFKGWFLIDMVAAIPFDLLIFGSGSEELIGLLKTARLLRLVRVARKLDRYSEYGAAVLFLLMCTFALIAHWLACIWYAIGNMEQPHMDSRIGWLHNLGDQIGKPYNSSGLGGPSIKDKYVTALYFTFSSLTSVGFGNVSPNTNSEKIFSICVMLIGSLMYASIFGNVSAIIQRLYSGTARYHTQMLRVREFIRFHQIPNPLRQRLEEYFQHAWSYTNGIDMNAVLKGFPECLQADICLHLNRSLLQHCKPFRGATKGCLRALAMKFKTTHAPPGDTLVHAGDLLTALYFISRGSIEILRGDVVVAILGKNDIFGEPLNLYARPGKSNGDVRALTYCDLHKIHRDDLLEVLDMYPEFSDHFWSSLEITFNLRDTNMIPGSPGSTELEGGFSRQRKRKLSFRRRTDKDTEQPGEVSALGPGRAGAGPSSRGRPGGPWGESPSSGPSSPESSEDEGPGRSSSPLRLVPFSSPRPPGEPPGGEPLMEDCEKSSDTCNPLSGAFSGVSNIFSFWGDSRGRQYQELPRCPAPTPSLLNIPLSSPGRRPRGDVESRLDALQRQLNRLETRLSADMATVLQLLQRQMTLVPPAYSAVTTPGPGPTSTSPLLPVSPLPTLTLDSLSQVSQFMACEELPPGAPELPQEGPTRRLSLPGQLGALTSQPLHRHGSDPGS
CYP2C19, sequence (P33261 whole entry): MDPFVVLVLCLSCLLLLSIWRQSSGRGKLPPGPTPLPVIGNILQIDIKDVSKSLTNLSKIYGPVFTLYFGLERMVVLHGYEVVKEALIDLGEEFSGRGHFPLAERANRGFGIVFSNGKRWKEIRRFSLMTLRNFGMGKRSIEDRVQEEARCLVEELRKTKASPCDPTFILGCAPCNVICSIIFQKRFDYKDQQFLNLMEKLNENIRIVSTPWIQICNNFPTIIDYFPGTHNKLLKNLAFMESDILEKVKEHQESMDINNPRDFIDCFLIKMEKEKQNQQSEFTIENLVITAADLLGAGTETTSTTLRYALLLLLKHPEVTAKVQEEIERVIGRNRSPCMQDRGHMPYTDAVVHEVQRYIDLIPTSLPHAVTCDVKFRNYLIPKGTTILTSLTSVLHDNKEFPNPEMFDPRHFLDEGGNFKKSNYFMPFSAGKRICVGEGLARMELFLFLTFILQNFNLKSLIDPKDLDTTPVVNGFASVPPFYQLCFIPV

Brc1ccc2oc(N3CCNC[C@@H]3COc3cccnc3)nc2c1
inhibition [1]: -3% | inhibition [2]: 100% | inhibition [3]: 96% | IC50 [4]: 67 nM

Brc1ccc2oc(N3CCNC[C@H]3COc3cccnc3)nc2c1
IC50 [4]: 3200 nM

c1cncc(OC[C@@H]2CNCCN2c2nc3ncccc3o2)c1
IC50 [4]: 1580 nM

COc1ccc2nc(N3CCNC[C@@H]3COc3cccnc3)sc2c1
inhibition at 10 µM (CYP2D6): 50% | inhibition at 1 µM (hERG (KCNH2)): 36% | inhibition [1]: 9% | inhibition at 10 µM (CYP3A4): 49% | inhibition at 10 µM (CYP2C19): 78% | inhibition at 10 µM (CYP2C9): 33% | inhibition at 10 µM (CYP1A2): 63% | inhibition [2]: 99% | inhibition [3]: 83% | IC50 [4]: 46 nM

COc1ccc2nc(N3CCNC[C@H]3COc3cccnc3)sc2c1
IC50 [4]: 5100 nM

COc1ccc(NC(=O)N2CCNC[C@H]2COc2cccnc2)cc1
inhibition [1]: 2% | inhibition (Mus musculus [5]): inactive | inhibition (Mus musculus [6]): inactive | inhibition [2]: 7% | IC50 [4]: 18000 nM

COc1ccc2nc(N3CCNCC3COc3cccnc3)sc2c1 (racemic)
IC50 [4]: 79 nM

c1cncc(OCC2CNCCN2c2nc3ccccc3o2)c1 (racemic)
inhibition at 10 µM (CYP2D6): 87% | inhibition at 1 µM (hERG (KCNH2)): 22% | inhibition [1]: -2% | inhibition at 10 µM (CYP3A4): 17% | inhibition at 10 µM (CYP2C19): 24% | inhibition at 10 µM (CYP2C9): 20% | inhibition at 10 µM (CYP1A2): 36% | inhibition [2]: 95% | inhibition [3]: 89% | IC50 [4]: 106 nM

COc1ccc2nc(N3CCNCC3COc3cccnc3)oc2c1 (racemic)
IC50 [4]: 22 nM

COc1ccc2oc(N3CCNCC3COc3cccnc3)nc2c1 (racemic)
IC50 [4]: 71 nM

Brc1ccc2oc(N3CCNCC3COc3cccnc3)nc2c1 (racemic)
IC50 [4]: 75 nM

c1cncc(OCC2CNCCN2c2nc3ncccc3o2)c1 (racemic)
IC50 [4]: 4 nM

c1cncc(OCC2CNCCN2c2nc3ccccc3s2)c1 (racemic)
IC50 [4]: 490 nM

COc1ccc2sc(N3CCNCC3COc3cccnc3)nc2c1 (racemic)
IC50 [4]: 107 nM

Cc1ccc2nc(N3CCNCC3COc3cccnc3)sc2c1 (racemic)
IC50 [4]: 85 nM

Clc1ccc2nc(N3CCNCC3COc3cccnc3)sc2c1 (racemic)
IC50 [4]: 153 nM

FC(F)(F)Oc1ccc2nc(N3CCNCC3COc3cccnc3)sc2c1 (racemic)
IC50 [4]: 270 nM

FC(F)(F)c1ccc2nc(N3CCNCC3COc3cccnc3)sc2c1 (racemic)
IC50 [4]: 338 nM

Fc1ccc2nc(N3CCNCC3COc3cccnc3)sc2c1 (racemic)
IC50 [4]: 132 nM

Fc1cccc2sc(N3CCNCC3COc3cccnc3)nc12 (racemic)
inhibition at 10 µM (CYP2D6): 60% | inhibition at 1 µM (hERG (KCNH2)): 19% | inhibition [1]: 20% | inhibition at 10 µM (CYP3A4): 75% | inhibition at 10 µM (CYP2C19): 60% | inhibition at 10 µM (CYP2C9): 28% | inhibition at 10 µM (CYP1A2): 63% | inhibition [2]: 99% | inhibition [3]: 53% | IC50 [4]: 17 nM

Fc1cc(F)c2nc(N3CCNCC3COc3cccnc3)sc2c1 (racemic)
inhibition at 10 µM (CYP2D6): 72% | inhibition at 1 µM (hERG (KCNH2)): 36% | inhibition [1]: 12% | inhibition at 10 µM (CYP3A4): 83% | inhibition at 10 µM (CYP2C19): 70% | inhibition at 10 µM (CYP2C9): 26% | inhibition at 10 µM (CYP1A2): 67% | inhibition [2]: 91% | inhibition [3]: 45% | IC50 [4]: 19 nM

c1cncc(OCC2CNCCN2c2nc3ncccc3s2)c1 (racemic)
IC50 [4]: 32 nM

Clc1cnc2nc(N3CCNCC3COc3cccnc3)sc2c1 (racemic)
IC50 [4]: 4 nM

O=C(c1ccccc1)N1CCNCC1COc1cccnc1 (racemic)
IC50 [4]: 1080 nM

O=C(c1ccc(Cl)cc1)N1CCNCC1COc1cccnc1 (racemic)
IC50 [4]: 6100 nM

O=C(Cc1ccccc1)N1CCNCC1COc1cccnc1 (racemic)
IC50 [4]: 560 nM

O=C(Cc1ccc(Cl)cc1)N1CCNCC1COc1cccnc1 (racemic)
IC50 [4]: 110 nM

O=C(COc1ccccc1)N1CCNCC1COc1cccnc1 (racemic)
IC50 [4]: 2340 nM

O=C(Nc1ccccc1)N1CCNCC1COc1cccnc1 (racemic)
IC50 [4]: 680 nM

O=C(Nc1ccc(Cl)cc1)N1CCNCC1COc1cccnc1 (racemic)
IC50 [4]: 70 nM

O=C(Oc1ccccc1)N1CCNCC1COc1cccnc1 (racemic)
IC50 [4]: 37 nM

O=C(Oc1ccc(Cl)cc1)N1CCNCC1COc1cccnc1 (racemic)
IC50 [4]: 9.5 nM

COc1ccc(OC(=O)N2CCNCC2COc2cccnc2)cc1 (racemic)
inhibition [1]: 2% | inhibition [2]: 39% | inhibition [3]: 90% | IC50 [4]: 11 nM

O=C(Nc1cccc(Cl)c1)N1CCNCC1COc1cccnc1 (racemic)
IC50 [4]: 210 nM

O=C(Nc1ccc(Cl)c(Cl)c1)N1CCNCC1COc1cccnc1 (racemic)
IC50 [4]: 40 nM

Cc1ccc(NC(=O)N2CCNCC2COc2cccnc2)cc1 (racemic)
IC50 [4]: 74 nM

O=C(Nc1ccc(C(F)(F)F)cc1)N1CCNCC1COc1cccnc1 (racemic)
IC50 [4]: 220 nM

CC(C)c1ccc(NC(=O)N2CCNCC2COc2cccnc2)cc1 (racemic)
IC50 [4]: 280 nM

COc1cccc(NC(=O)N2CCNCC2COc2cccnc2)c1 (racemic)
IC50 [4]: 340 nM

COc1ccccc1NC(=O)N1CCNCC1COc1cccnc1 (racemic)
IC50 [4]: 850 nM

COc1ccc(NC(=O)N2CCNCC2COc2cccnc2)c(OC)c1 (racemic)
IC50 [4]: 80 nM

COc1ccc(NC(=O)N2CCNCC2COc2cccnc2)cc1Cl (racemic)
inhibition at 10 µM (CYP2D6): 25% | inhibition at 1 µM (hERG (KCNH2)): 17% | inhibition [1]: 17% | inhibition at 10 µM (CYP3A4): 66% | inhibition at 10 µM (CYP2C19): 47% | inhibition at 10 µM (CYP2C9): 10% | inhibition at 10 µM (CYP1A2): 20% | inhibition [2]: 40% | inhibition [3]: 23% | IC50 [4]: 45 nM

O=C(Nc1ccc(OC(F)(F)F)cc1)N1CCNCC1COc1cccnc1 (racemic)
IC50 [4]: 152 nM

O=C(Nc1ccc(Br)cc1)N1CCNCC1COc1cccnc1 (racemic)
IC50 [4]: 50 nM

Cc1cc(NC(=O)N2CCNCC2COc2cccnc2)ccc1Br (racemic)
inhibition at 10 µM (CYP2D6): 85% | inhibition at 1 µM (hERG (KCNH2)): 27% | inhibition [1]: 23% | inhibition at 10 µM (CYP3A4): 80% | inhibition at 10 µM (CYP2C19): 51% | inhibition at 10 µM (CYP2C9): 21% | inhibition at 10 µM (CYP1A2): 48% | inhibition [2]: 80% | inhibition [3]: 15% | IC50 [4]: 14 nM

O=C(Nc1ccc(Br)cc1F)N1CCNCC1COc1cccnc1 (racemic)
inhibition at 10 µM (CYP2D6): 41% | inhibition at 1 µM (hERG (KCNH2)): 18% | inhibition [1]: 7% | inhibition at 10 µM (CYP3A4): 58% | inhibition at 10 µM (CYP2C19): 32% | inhibition at 10 µM (CYP2C9): 7% | inhibition at 10 µM (CYP1A2): 13% | inhibition [2]: 47% | inhibition [3]: 30% | IC50 [4]: 42 nM

O=C(Nc1ccc(-c2ccccc2)cc1)N1CCNCC1COc1cccnc1 (racemic)
IC50 [4]: 13 nM

O=C(c1ccccc1)c1ccc(NC(=O)N2CCNCC2COc2cccnc2)cc1 (racemic)
inhibition at 10 µM (CYP2D6): 7% | inhibition at 1 µM (hERG (KCNH2)): 40% | inhibition [1]: 10% | inhibition at 10 µM (CYP3A4): 23% | inhibition at 10 µM (CYP2C19): 49% | inhibition at 10 µM (CYP2C9): 62% | inhibition at 10 µM (CYP1A2): 16% | inhibition [2]: 16% | inhibition [3]: 18% | IC50 [4]: 41 nM

O=C(Nc1ccc2c(c1)CCO2)N1CCNCC1COc1cccnc1 (racemic)
IC50 [4]: 630 nM

From ChEMBL document CHEMBL3259628, “Discovery of novel 2-((pyridin-3-yloxy)methyl)piperazines as α7 nicotinic acetylcholine receptor modulators for the treatment of inflammatory disorders” (J Med Chem, 2014)
